From PubChem
Shown are actives, neighbours in structure and some others; about 4.8% of the full set was active somewhere.
WT yeast gro inh: growth inhibition of WT yeast, mitochondrial fusion screen | mitochondrial fusion phenotypic screen, WT strain | inhibition, % at 10 µM | 2.1% of 190,000 active | AID 1362; in the data active = inhibition above about 58%; tested in S. cerevisiae
CSC inhib: blocks cancer stem cells | 1.1% of 300,000 active | cancer stem cell-like cells viability, luminescence | inhibition, % at 7.5 µM; in the data active = inhibition above about 75%; tested in HMLE shEcad cells
Efflux pump inh: inhibitors of Candida antifungal efflux pumps expressed in yeast | S. cerevisiae Candida pump triplex, Nile Red efflux | inhibition, % at 10 µM | 0.44% of 330,000 active | AID 485275;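 active = plate passing quality check with inhibition over a set limit, or well fluorescence over plate mean plus 4 SD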;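 also: Nile Red retained in pooled yeast measured as flow cytometry median fluorescence; higher means more Nile Red kept so more efflux inhibition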
T cruzi repl: T. cruzi replication inhibition; T. cruzi beta-gal in NIH3T3, luminescence, 90 h; inhibition, % (no concentration beside the values); 1.4% of 300,000 active;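 active = mean inhibition across valid replicates above about 55%, limit read from the data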;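 also: signal also drops with host cell toxicity which is not excluded here; higher percent means less beta-gal luminescence so fewer parasites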
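Incubation – ≥90 h infection period, 3 h prior cell attachment · System – NIH/3T3 fibroblasts plus reporter T. cruzi · Doses – compound pinned at 50 nL/well, DMSO · Read-out basis – percent inhibition of parasite-derived β-gal signal · Signal – luminescent β-galactosidase signal after 60 min lysis · Also added – 5000 T. cruzi trypomastigotes/well · Medium – Low-serum DMEM with 2% FBS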
Beta apoptosis: blocks beta cell apoptosis | INS-1E cytokine-induced death, ATP luminescence, 48 h; percent of positive-control rescue, neutral wells zero | protection from apoptosis, % (concentration not given with the values) | 0.8% of 300,000 active;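 active = Every replicate reaches about 75%, or at least half do and their mean reaches it too, limit read from the data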;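 also: higher means more ATP so stronger rescue from cytokine killing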
SUMO Mot1 rescue: blocks SUMOylation pathway, rescuing yeast Mot1-301 growth; AID 2716; S. cerevisiae Mot1-301 growth rescue, ATP luminescence, 38.5C; percent above DMSO median, 100 means doubled; 1% of 320,000 active; growth rescue, % at 18.8 µM;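 active = every valid replicate shows activation above 250% relative to neutral control wells; inactive = the rest, any valid replicate at or below 250%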
Large screens that a line does not name were inactive.

CS(=O)(=O)N1CCC(C(=O)N2CCc3ccccc3C2)CC1	none
CCOC(=O)N1CCN(S(=O)(=O)c2ccc(C(=O)N(CCN(C)C)c3nc4ccc(Cl)cc4s3)cc2)CC1	T cruzi repl 75.6 (no result: WT yeast gro inh)
O=C(Nc1ccccc1)C1=C[C@H](c2csc3ccccc23)C[C@H](OCCCCO)O1	none
COc1ccccc1CCNC(=O)c1cc(-c2ccncc2)nc2ccc(Br)cc12	T cruzi repl 89 (no result: CSC inhib, Efflux pump inh, Beta apoptosis, SUMO Mot1 rescue)
O=c1nc(SCc2cccc(C(F)(F)F)c2)nc2ccccn12	none
CCCCSc1cnn(-c2ccccc2)c(=O)c1SCCCC	WT yeast gro inh 64
CCN1CCCc2cc(CN(CCN3CCOCC3)C(=S)Nc3ccccc3C)ccc21	none
Cc1c(CCOC(=O)C2C3CC4CC(C3)CC2C4)sc[n+]1CC(=O)c1ccc(Br)cc1 (configuration not stated)	CSC inhib 108
Cc1cccc(CN2CCc3c([nH]c4ccccc34)C2)c1	none (no result: WT yeast gro inh)
Cc1cc(C)c2nc(NNC(=O)c3ccc(S(=O)(=O)N4CCCCC4)cc3)sc2c1	CSC inhib 102.2
C/C(NC(=O)c1cccc(F)c1)=C1/C(=O)C[C@@H]2[C@H]1C2(C)C	CSC inhib 92.4
Cc1cc(Cl)ccc1OCC(=O)NCCCCc1ccccc1	WT yeast gro inh 62.9
COc1ccc(CN(C)CC(O)COc2ccc(-c3ccccc3)cc2)cc1OC (configuration not stated)	T cruzi repl 58.0 (no result: WT yeast gro inh, Beta apoptosis)
COc1ccc(S(=O)(=O)N2CCCCCC2)cc1N(C)S(=O)(=O)c1ccc(Cl)cc1	T cruzi repl 64
CC(C)CNC(=S)Nc1ccc(Oc2ccccc2)cc1	WT yeast gro inh 63 (no result: CSC inhib)
COc1ccc(C(=O)/C=C/c2ccc(OCc3ccccc3)cc2)cc1CSCC(=O)O	CSC inhib 79 (no result: WT yeast gro inh)
COc1cccc(CC2(CO)CCCN(Cc3ccccc3-c3ccco3)C2)c1 (configuration not stated)	none
Nc1ccc(Nc2ccc([N+](=O)[O-])cc2[N+](=O)[O-])cc1	Beta apoptosis 102
N#C/C(=C/c1ccc(-c2cc(C(=O)O)cc(C(=O)O)c2)o1)c1nc2ccccc2s1	Efflux pump inh 0.8
O=C(COC(=O)c1ccc2c(c1)OCCO2)Nc1cc(Cl)ccc1Cl	SUMO Mot1 rescue 321
O=C(CN(C(=O)c1csnn1)c1ccc(Br)cc1)NC1CCCCC1	none (no result: WT yeast gro inh)
CCC1CCc2sc(C(=O)NC3CCN(Cc4ccccc4)CC3)cc2C1 (configuration not stated)	T cruzi repl 60 (no result: WT yeast gro inh)
Cc1c(NC(=O)C(=O)/C=C(\O)c2ccc(Cl)cc2)c(=O)n(-c2ccccc2)n1C	SUMO Mot1 rescue 293.8
C=CCOC(=O)C1=C(C)NC(=O)NC1c1cc(Cl)cc(Cl)c1OC (configuration not stated)	none (no result: WT yeast gro inh, Beta apoptosis)
Cc1ccc(S(=O)(=O)N2CCCCC2)cc1C(=O)N1C(C)CCCC1C (configuration not stated)	none (no result: WT yeast gro inh, T cruzi repl)
O=C(CN(CC1CCCO1)C(=O)CNS(=O)(=O)c1ccccc1)NCCc1ccccc1 (configuration not stated)	none (no result: WT yeast gro inh)
Cc1coc2c(C)c3oc(=O)c(CCC(=O)N[C@@H](C)C(=O)N[C@@H](Cc4ccccc4)C(=O)O)c(C)c3cc12	none (no result: WT yeast gro inh)
Cc1c(C(=O)N2CC(C)OC(C)C2)[nH]c2ccc(Br)cc12 (configuration not stated)	none (no result: WT yeast gro inh)
O=c1[nH]cnc2c1c(-c1ccccc1)cn2-c1ccc(Br)cc1	WT yeast gro inh 70.9
CCCC(=O)NC(c1cccs1)c1cc([N+](=O)[O-])c2cccnc2c1O (configuration not stated)	CSC inhib 106
CCN1CCN(c2ccc(S(=O)(=O)N3CCCCC3)cc2NC(=O)COc2ccc(F)cc2Cl)CC1	T cruzi repl 64 (no result: WT yeast gro inh)
CCc1noc(C)c1C(=O)N(CC)CC(=O)NCc1ccc(Cl)cc1	none (no result: WT yeast gro inh, T cruzi repl)
CC(=O)c1ccc(NC(=S)N(C)C2CCN(C)CC2)cc1	none
O=C(Nc1nc(SCc2ccc(F)cc2)ns1)c1ccco1	WT yeast gro inh 68
O=C(/C=C/c1ccc2c(c1)OCO2)NCCSCc1ccc(Cl)cc1Cl	none (no result: CSC inhib, Efflux pump inh, Beta apoptosis, SUMO Mot1 rescue)
O=C(Nc1ccc(Br)cc1)C(c1ccccc1)c1ccccc1	SUMO Mot1 rescue 801.3
CCN1C(=O)/C(=C\c2ccncc2)SC1=S	none (no result: WT yeast gro inh)
COc1ccc(S(=O)(=O)N2CCC(C)CC2)cc1N(C)S(=O)(=O)c1ccccc1	none (no result: WT yeast gro inh)
O=C(NC(=S)Nc1cc([N+](=O)[O-])ccc1O)C1CC1	none (no result: WT yeast gro inh)
COc1ccc(O)c(C(=O)c2cnc3c(c2)c(=O)[nH]c(=O)n3C)c1	none
Cc1ccc(C)c(OCC(=O)Nc2ccccc2N2CCCC2)c1	none (no result: WT yeast gro inh, Beta apoptosis)
CC(C)(C)n1nnnc1C(c1ccc(F)cc1)N(Cc1ccc(F)cc1)Cc1ccco1 (configuration not stated)	WT yeast gro inh 59, Beta apoptosis 77
CC(C)N(CCC(=O)c1ccc2ccccc2c1)Cc1ccccc1	CSC inhib 75 (no result: WT yeast gro inh, T cruzi repl)
CC(C)(C)n1nnnc1C(c1cccs1)N(Cc1ccccc1)Cc1cccnc1 (configuration not stated)	none
O=C(Nc1nnc(-c2ccc3c(c2)OCCO3)o1)c1ccc(Cc2ccccc2)cc1	WT yeast gro inh 61 (no result: CSC inhib, Beta apoptosis, SUMO Mot1 rescue)
c1ccc(C(Cc2nc(-c3cccnc3)no2)c2ccccc2)cc1	none
C=C(C)[C@@H]1CC[C@]2(C(=O)O)CC[C@]3(C)C(CCC4[C@@]5(C)CC[C@H](O)C(C)(C)C5CC[C@]43C)C12 (some centres not stated)	CSC inhib 94 (no result: WT yeast gro inh)
O=P(Cc1nnco1)(c1ccccc1)c1ccccc1	SUMO Mot1 rescue 339.8 (no result: CSC inhib)
CCC1CCCCN1C(=O)c1cc(S(=O)(=O)N2CCOCC2)ccc1C (configuration not stated)	none (no result: WT yeast gro inh, T cruzi repl)
CC1CC(=O)Nc2ccccc2N1C(=O)CSc1ncnc2sccc12 (configuration not stated)	none (no result: WT yeast gro inh, T cruzi repl)
CCCCCCCCOC(=O)C1=C(C)Nc2nnnn2C1c1cccs1 (configuration not stated)	CSC inhib 102.0
CCOC(=O)c1sc(-c2ccccc2)nc1C	none
O=C(OC1Cn2c(=O)ccc(=O)n2C1)c1ccccc1	none
O=C(CSc1nncc2ccccc12)Nc1ccc(C(=O)O)cc1	none (no result: WT yeast gro inh)
COc1ccccc1Oc1ccc(Oc2ccccc2OC)cc1	none
CCN(CC)CCN(C(=O)c1ccc(S(=O)(=O)N2CCCC2)cc1)c1nc2cc(C)cc(C)c2s1	none (no result: WT yeast gro inh)
NS(=O)(=O)c1ccc(CCNc2nc3c(-c4cccc(F)c4)nnn3c3ccccc23)cc1	SUMO Mot1 rescue 546
CC(C)(C)C1CCC(CN2C(Nc3ccccc3)=NC[C@@H]2Cc2ccccc2)CC1 (some centres not stated)	CSC inhib 107 (no result: WT yeast gro inh, T cruzi repl)
FC(F)(F)c1nnc2ccc(N3CCCCC3)nn12	none (no result: WT yeast gro inh, Beta apoptosis)
COc1ccc(NC(=O)c2ccc([N+](=O)[O-])cc2[N+](=O)[O-])c(OC)c1	T cruzi repl 61.2
Cc1ccc(S(=O)(=O)n2cnc3cc([N+](=O)[O-])ccc32)cc1C	none
CC(C)Cn1cc(Cl)c(=O)n(CC(C)C)c1=O	none
O=C1N=c2ccccc2=C1c1sc(NS(=O)(=O)c2ccccc2)nc1O	none
